Bioassay records (PubChem)
Mcl1 Bid PPI: Mcl-1/Bid binding inhibitors, primary screen, biochemical, TR-FRET, 1536-well; inhibition, % at 21.7 µM; Induced myeloid leukemia cell differentiation protein Mcl-1 (Homo sapiens), Q07820; TR-FRET Mcl-1/Bid-Dy647 peptide binding; 220,000 tested, 0.97% active; AID 1021, 2008;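 active means compounds that cut the binding signal by more than half at the single screening dose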;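 further: His-tagged Mcl-1 with europium anti-His antibody binding Bid BH3 peptide; 0% = Mcl-1 plus peptide wells and 100% = peptide-only wells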
Target sequence (Q07820 whole entry, looked up): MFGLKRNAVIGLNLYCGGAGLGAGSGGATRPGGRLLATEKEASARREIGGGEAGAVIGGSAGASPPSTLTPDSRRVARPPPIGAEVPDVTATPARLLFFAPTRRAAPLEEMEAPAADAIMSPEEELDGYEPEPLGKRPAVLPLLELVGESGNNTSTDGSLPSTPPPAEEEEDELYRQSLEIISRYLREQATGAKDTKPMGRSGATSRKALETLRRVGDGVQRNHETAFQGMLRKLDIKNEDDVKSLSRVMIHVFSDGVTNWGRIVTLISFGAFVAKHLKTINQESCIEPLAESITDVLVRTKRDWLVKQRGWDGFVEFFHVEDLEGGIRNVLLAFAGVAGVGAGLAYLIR
T cell HTS: modulators of CD8 T cell-vesicle binding, primary screen, mouse 2C CD8+ T cells, flow cytometry | 330,000 tested, 0.068% active | 2C CD8+ T cell-vesicle binding; active compounds read low | response (vesicle binding), % at 7 µM;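 active means response, share of CD8 T cells binding vesicles, and their 90th percentile fluorescence all below set limits, cut at about 80% in these data, passing the limit was not always enough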;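 further: values below 100% mean blocked vesicle binding to the CD8+ T cells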
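Material: murine 2C transgenic CD8+ T lymphocytes / Also added: QL9-peptide-loaded Drosophila micro-vesicles bearing Ld, ICAM-1 and B7-1 / Schedule: binding step 1.5 h, 37 °C, antibody labelling 20 min, ice / Signal: flow cytometry, PE anti-B7-1 (FL2) versus Alexa647 anti-CD8 (FL8), PFA-fixed / Evaluation: percent CD8+ FL2 mean versus row control / Benchmarks: naked versus QL9-loaded vesicles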
Bim-Mcl-1: inhibitors of Bim peptide binding to Mcl-1, primary screen, biochemical, bead-based flow cytometry, multiplex; Induced myeloid leukemia cell differentiation protein Mcl-1 (Homo sapiens), Q07820; Bim peptide-Mcl-1 binding; inhibition, % at 10 µM; 190,000 tested, 0.1% active; in the data active means inhibition above about 40%;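 further: 0% = no compound tracer wells and 100% = peptide blocker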
Mcl1 Noxa PPI: Mcl-1/Noxa binding inhibitors, primary screen, biochemical, TR-FRET, 1536-well. Induced myeloid leukemia cell differentiation protein Mcl-1 (Homo sapiens), Q07820. TR-FRET Mcl-1/Noxa peptide binding, 2 h. inhibition, % at 21.7 µM. 220,000 tested, 1.5% active. AID 1022, 2008;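 active means compounds that cut the protein-peptide binding signal by more than 50% relative to plate controls in a single-dose test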;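 further: His-tagged Mcl-1 with rhodamine Noxa BH3 peptide and terbium anti-His antibody; 0% = Mcl-1 plus Noxa peptide wells and 100% = peptide-only wells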
DSG3 Ab inh: inhibitors of pemphigus antibody binding to DSG3, primary screen, biochemical, bead-based, flow cytometry, scFv-GFP | 310,000 tested, 0.48% active | Desmoglein-3 (Homo sapiens), P32926 | binding (percent of control), % at 10 µM | DSG3-coupled beads, scFv-anti-DSG3-GFP binding; active compounds read low;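 active means binding more than 3 SD below its plate's average and above zero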;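 further: hits lower antibody fragment binding to DSG3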
MCL1-BIM inh: inhibitors of MCL1 binding to BIM-BH3, primary screen, biochemical, fluorescence polarization; Induced myeloid leukemia cell differentiation protein Mcl-1 (Homo sapiens), Q07820; GST-MCL1 / FITC-Bim-BH3 fluorescence polarization; inhibition, % at 10.9 µM; 320,000 tested, 0.68% active; AID 2057, 2009;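 active means inhibition above the mean inhibition of all tested compounds plus 3 SD, set per campaign, cut at about 40% in these data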;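 further: 0% = DMSO wells and 100% = unlabeled Bim-BH3 peptide control; higher means more loss of mP so more displacement of Bim peptide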
Starred values were filed as active, the others as inactive; i = inactive; ? = inconclusive; nt = not tested or not shown. Hits are enriched below; roughly 2.3% of the tested compounds scored in any of these assays.

SMILES | Mcl1 Bid PPI | T cell HTS | Bim-Mcl-1 | Mcl1 Noxa PPI | DSG3 Ab inh | MCL1-BIM inh
COc1ccc(N2CCN(Cc3nc4scc(-c5cccs5)c4c(=O)[nH]3)CC2)cc1 | -29 | 142 | -4 | 23 | 101 | -8
CC(=O)Nc1ccc2nc(NC(=O)c3ccc([N+](=O)[O-])s3)sc2c1 | 18 | 450 | nt | 73* | nt | 18
COc1cc(C(=O)Nc2ccc3c(c2)C(=O)c2ccccc2C3=O)cc(OC)c1OC | 77* | 541 | -2 | 85* | 105 | -4
COc1cccc(N=Cc2ccc(O)cc2O)c1 | -18 | 232 | 8 | 27 | 85* | 43*
Nc1cccc2c1C(=O)N(CCOc1ccc(F)cc1)C2=O | nt | 92 | nt | nt | 110 | 18
O=C(Nc1ccccc1)OCCOc1cccc(Br)c1 | nt | 151 | nt | nt | 109 | 3
Cc1nc(NC(=O)c2ccccc2)sc1-c1csc(Nc2cccc(Cl)c2)n1 | 94* | 324 | 0 | 98* | nt | -23
COC/C=C/C1=CC2=CC(=O)C(C)(OC(=O)c3cnc4ccccc4n3)C(=O)C2=CN1c1ccc(CO)cc1 (centres undefined) | nt | 555 | nt | nt | nt | 91*
Cc1cc(Cl)c(OCCCN2CCCCC2)c(Br)c1 | -25 | 72* | -1 | 15 | 104 | 6
CCN1CCCc2cc(CN(CCN3CCOCC3)C(=S)Nc3cc(F)cc(F)c3)ccc21 | -100 | 182 | -1 | 60* | 110 | 6
N#C/C(=C\c1ccc(O)cc1)C(=O)NCc1ccccc1 | nt | 192 | nt | nt | 99 | -1
CCOc1ccccc1Nc1nc(-c2sc(NC(=O)c3ccc([N+](=O)[O-])cc3)nc2C)cs1 | 96* | 420 | -1 | 86* | nt | 5
COc1ccc2nc(C)cc(SCC(=O)Nc3c(C)cccc3C)c2c1 | 68* | 339 | -2 | -7 | 151 | -4
Cc1ccc(S(=O)(=O)CCC(=O)OCc2ccc(Cl)c(Cl)c2)cc1 | 55* | 155 | 0 | 11 | 89 | -6
N#Cc1c(Cl)nc(N/N=C/c2ccccc2)c(Cl)c1Cl | 2 | 272 | -4 | 41 | 105 | 4
CCN1CC=C2C(C#N)=C(N)C(C#N)(C#N)C(CCc3ccccc3)C2C1 (centres undefined) | -29 | i | 0 | -13 | nt | 183*
Cc1nn(-c2ccccc2)c(C)c1-c1cc(C(=O)N/N=C/c2ccc(O)cc2)[nH]n1 | -4 | 344 | nt | 13 | 58* | 8
C[N+](C)(C)c1ccc(/C=N/Nc2nc(Cl)c(C#N)c(Cl)c2Cl)cc1 | 91* | 350 | -4 | 37 | 104 | -9
CC(=O)c1ccc(N(CC(=O)NC2CCCCC2)C(=O)CNC(=O)c2ccco2)cc1 | nt | 194 | nt | nt | 37* | -5
NCc1ccccc1CS(=O)(=O)N1CCOCC1 | nt | 321 | nt | nt | nt | nt
COC(=O)c1ccc2c(c1)NC(=O)c1ccccc1S2 | nt | i | nt | nt | 93 | 3
Cc1cc(/C=C2/C(=N)N3C(=NC2=O)SN=C3S(C)(=O)=O)c(C)n1-c1ccccc1F | -1 | 229 | 0 | 14 | 88 | 0
CN(C)c1ccc(NC(=O)C2CCCN(S(=O)(=O)c3ccccc3)C2)cc1 (centres undefined) | -20 | 260 | -1 | 69* | 98 | 19
Cc1ccc2nc(-c3ccccc3)cn2c1 | -1 | 145 | 2 | 18 | 98 | 3
OCCNc1nc(Nc2ccccc2)nc(Nc2ccccc2)n1 | -1 | 99 | -1 | 92* | 107 | -2
SMILES | Mcl1 Bid PPI | T cell HTS | Bim-Mcl-1 | Mcl1 Noxa PPI | DSG3 Ab inh | MCL1-BIM inh
COc1cc2[nH]c3c(N4CCN(c5ccccn5)CC4)ncnc3c2cc1OC | -16 | 393 | 4 | 64* | 97 | -15
CCN1C(=O)C(C)S/C1=N\S(=O)(=O)c1ccc(F)cc1 (centres undefined) | 1 | 252 | -1 | 75* | 98 | 8
O=C(CSc1nc(-c2ccc(F)cc2)nc2c1Cc1ccccc1O2)Nc1ccc(C(=O)O)cc1 | 49 | nt | 0 | -76 | 90 | nt
CN(C)CCCOc1cccc(Oc2ccccc2)c1 | 52* | 220 | -3 | 25 | 95 | 1
N#Cc1ccncc1S(=O)c1ccc(Cl)cc1 (centres undefined) | nt | 124 | nt | nt | ? | 3
COc1ccccc1CC(=O)Nc1nc(-c2ccc(F)c(F)c2)cs1 | nt | 296 | nt | nt | 118 | 2
COc1ccc(N(C)C(=O)Nc2ccc3nsnc3c2)cc1 | -24 | nt | -1 | 13 | 105 | nt
CN1C(=O)/C(=C/c2cn(CC(=O)N3CCCCC3)c3ccccc23)c2ccccc21 | -23 | 436 | -3 | 97* | nt | -10
COc1cc(/C=C/C(=O)/C=C(O)/C=C/c2ccc(O)c(OC)c2)ccc1O | nt | 251 | nt | nt | 114 | -33
Cc1ccc(N2NC(=O)/C(=C/c3ccc(-c4ccc(Cl)c(C(=O)O)c4)o3)C2=O)cc1 | -33 | 334 | 0 | 32 | 83 | 28
COc1cc(/C=C/c2nc3ccccc3s2)cc(OC)c1O | -7 | 183 | 0 | 55* | 118 | 16
O=C(COc1cccnc1[N+](=O)[O-])Nc1cc(S(=O)(=O)N2CCCCC2)ccc1Cl | -29 | 590 | nt | -3 | 85* | -2
COc1ccc(CNC(=O)COC(=O)c2ccc(S(=O)(=O)N3CCCCC3)cc2)cc1 | nt | 469 | nt | nt | 116 | nt
COc1ccc(C(=O)Nc2cccnc2Sc2ccc(Cl)cc2)cc1 | 6 | 298 | nt | -1 | 80* | 11
COc1cc(N=c2ssnc2Cl)c(OC)cc1Cl | -32 | 263 | 4 | 11 | 85* | 25
Cc1nn(Cc2ccccc2Cl)c(C)c1C(=O)NC1=NCCS1 | -27 | 150 | 1 | 11 | 102 | -2
CCCSC1=N/C(=C\c2ccc([N+](=O)[O-])o2)C(=O)S1 | 6 | nt | 1 | 79* | 89 | nt
C=CCn1c(SCC(=O)N2CCOCC2)nnc1C(C)NC(=O)c1ccccc1 (centres undefined) | nt | 151 | nt | nt | nt | 5
COc1cc(C(=O)NCCCN2CCCC2=O)cc(Br)c1OCc1ccccc1 | nt | 364 | nt | nt | 106 | -1
CCOc1ccc2nc(SCC(=O)NC3CCCc4ccccc43)sc2c1 (centres undefined) | -22 | 212 | -27 | 5 | 64* | 3
Cn1c(SCC(=O)Nc2nc3ccccc3s2)nnc1-c1ccccc1 | 1 | 258 | -11 | -6 | 95 | -6
CC(C)(C)N=C1NN=C(c2ccc(Cl)cc2)CS1 | -33 | 285 | nt | 5 | 102 | -11
